Results: ChEMBL document CHEMBL1128208, “(3SR,4aRS,6SR,8aRS)-6-(1H-tetrazol-5-yl)decahydroisoquinoline-3-carboxylic acid, a novel, competitive, systemically active NMDA and AMPA receptor antagonist” (J Med Chem, 1995)
Where “and” joins values, the source holds several entries; their conditions need not be identical. Equal values may be shown once.

Experiments:
[1] = molecular target: Glutamate receptor ionotropic kainate; experiment: Binding affinity against Ionotropic glutamate receptor kainate using [3H]-Kainic acid as a radioligand; format: protein-complex assay
Procedure, shortened: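 Displacement of [3H]kainic acid from kainate receptor sites. Run in triplicate unless otherwise indicated; IC50 reported.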

Glutamate NMDA receptor = experiment: Binding affinity against NMDA receptor using [3H]-CGS- 19755 as a radioligand in rat
Procedure, shortened: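 Displacement of the selective NMDA-site radioligand [3H]CGS 19755. Run in triplicate unless otherwise indicated; IC50 reported.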

Rattus norvegicus [2] = species: Rattus norvegicus; experiment: Inhibitory activity against compound induced depolarization of Kainic acid receptor in rat cortical slice preparation; format: functional
Procedure, shortened: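 Cortical slice depolarizations evoked by 10 μM kainic acid. Test compound at concentrations up to 100 μM; the value is the IC50 for inhibition.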

Rattus norvegicus [3] = species: Rattus norvegicus; experiment: Inhibitory activity against compound induced depolarization of AMPA receptor in rat cortical slice preparation; format: functional
Procedure, shortened: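 Cortical slice preparation. Depolarizations evoked by 40 μM AMPA or 40 μM quisqualic acid (QUIS); the value is the IC50 for inhibition of the agonist response.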

[4] = molecular target: Glutamate receptor ionotropic AMPA (Homo sapiens, UniProt P42261+P42262+P42263+P48058); experiment: Binding affinity against Ionotropic glutamate receptor AMPA using [3H]AMPA as a radioligand; format: protein-complex assay
Rattus norvegicus [5] = species: Rattus norvegicus; experiment: Inhibitory activity against compound induced depolarization of NMDA receptor in rat cortical slice preparation; format: functional
Procedure, shortened: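 Cortical slice preparation. Depolarizations evoked by 40 μM NMDA; the value is the IC50 for inhibition of the NMDA response.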

Rattus norvegicus [6] = species: Rattus norvegicus; experiment: Compound was evaluated against compound induced depolarization of NMDA receptor in rat cortical slice preparation; format: functional
Procedure, shortened: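 Cortical slice preparation in which depolarization was induced by 40 μM NMDA. Antagonism was measured as inhibition of this depolarization, and […].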

[7] = Compound was evaluated for high binding affinity towards glycine site on the NMDA receptor; parameters: species or system Rattus norvegicus
Xenopus sp. [8] = species: Xenopus sp.; experiment: Compound was evaluated for blocking of depolarization induced by 30 uM NMDA in xenopus oocytes injected with rat brain m-RNA
Xenopus sp. [9] = species: Xenopus sp.; experiment: Compound was evaluated for blocking of depolarization induced by 30 uM AMPA in xenopus oocytes injected with rat brain m-RNA; format: functional, frog
[10] = Binding affinity towards glycine site on the NMDA receptor was determined; parameters: species or system Rattus norvegicus

SMILES	IC50 [1] [µM]	IC50 (Glutamate NMDA receptor) [µM]	IC50 (Rattus norvegicus [2]) [µM]	IC50 (Rattus norvegicus [3]; Rattus norvegicus) [µM]	IC50 [4] [µM]	IC50 (Rattus norvegicus [5]; Rattus norvegicus) [µM]	IC50 (Rattus norvegicus [3]) [µM]	IC50 (Rattus norvegicus [5]) [µM]	also measured
O=C(O)[C@@H]1C[C@H]2C[C@@H](Cc3nnn[nH]3)CC[C@H]2CN1 (racemic)	> 100	0.82	> 100	> 100	84.5	1.4			
O=C(O)[C@@H]1C[C@H]2C[C@@H](c3nnn[nH]3)CC[C@H]2CN1 (racemic)	31.8	1.6	> 100		12.8		40.9	7.5	
O=C1Nc2cc(Cl)ccc2CC1[N+](=O)[O-] (centres undefined)									KbS (Rattus norvegicus [6]): 6.7 µM and 9.2 µM; IC50 [7]: 0.41 µM
O=C(O)[C@@H]1C[C@H]2C[C@@H](c3nnn[nH]3)CC[C@H]2CN1 (stereo in doubt; (+)-6)	> 100	> 100			> 100		> 100	> 100	
O=C(O)[C@@H]1C[C@H]2C[C@H](c3nnn[nH]3)CC[C@H]2CN1 (racemic)	> 100	38.4		> 100	> 100	65			
O=C(O)[C@@H]1C[C@H]2C[C@@H](CCc3nn[nH]n3)CC[C@H]2CN1 (racemic) [TEZAMPANEL ANHYDROUS]	247	26.4	31.7	6		61.3			
O=C(O)[C@@H]1C[C@H]2C[C@@H](c3nnn[nH]3)CC[C@H]2CN1 (stereo in doubt; (-)-6)	21	1			5.7		13.2	4.1	
O=[N+]([O-])c1ccc2cc(NS(=O)(=O)C(F)(F)F)c(O)nc2c1									Ki (Xenopus sp. [8]): 0.62 µM; Ki [4]: 0.6 µM; Ki (Xenopus sp. [9]): 0.37 µM
O=[N+]([O-])c1cc2nc(O)c(O)nc2cc1[N+](=O)[O-] [DNQX]									Ki [10]: 0.39 µM; Ki [4]: 0.36 µM
O=C(O)[C@H]1CC[C@H]2CN[C@H](C(=O)O)C[C@H]2C1 (racemic)		> 100	> 100	> 100	> 100	> 100			
